From PubChem BioAssay AID488779 (The Scripps Research Institute Molecular Screening Center, 2010) come the findings set out here.

Each structure is given as a SMILES string. Active and inactive are the calls of the source.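 The calls were made as follows: active = SF-1 luciferase reporter signal in cells inhibited by more than 25%; inactive = the rest.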

As usually defined, the inhibition is the relative decrease from the control value, in per cent.

Chain of Steroidogenic factor 1 (Homo sapiens) (Q13285 whole entry, looked up): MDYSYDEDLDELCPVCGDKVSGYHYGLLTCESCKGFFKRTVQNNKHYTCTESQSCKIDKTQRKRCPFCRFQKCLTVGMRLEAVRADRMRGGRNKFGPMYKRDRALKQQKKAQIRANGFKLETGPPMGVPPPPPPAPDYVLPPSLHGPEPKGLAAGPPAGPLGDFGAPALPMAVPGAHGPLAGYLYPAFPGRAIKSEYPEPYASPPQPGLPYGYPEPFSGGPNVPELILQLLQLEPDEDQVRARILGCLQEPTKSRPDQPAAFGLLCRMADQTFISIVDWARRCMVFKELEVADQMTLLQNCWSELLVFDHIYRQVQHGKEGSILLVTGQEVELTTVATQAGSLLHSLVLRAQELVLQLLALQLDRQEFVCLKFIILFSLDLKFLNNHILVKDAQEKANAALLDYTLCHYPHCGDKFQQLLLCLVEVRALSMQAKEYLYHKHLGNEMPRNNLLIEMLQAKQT

The target of this assay is Steroidogenic factor 1 (Homo sapiens) (UniProt Q13285). Briefly: SF-1 inhibition in luciferase reporter cells, confirmation, selectivity assay for LRH1 inverse agonist project, cell-based, luminescence, powder samples, single concentration (AID 488779). Conditions: HEK293T SF-1 5xSFRE luciferase reporter, 20 h; at 5 µM; hits give high values. The method, boiled down:
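Assay system: HEK293T cells with SF-1 and SFRE-luciferase reporter | Measure: Percent inhibition of luminescence from average fold change versus DMSO-treated cells | Replication: Triplicate wells per compound, averaged | Incubation: 20 h compound exposure | Detection: Luminescent luciferase readout | Compound: Single nominal dose of 5 µM test compound | Controls: DMSO-treated cells as vehicle reference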
(In a reporter assay the amount or activity of a reporter protein is the signal.)
In the case of `O=c1cc(N2CCN(c3cccc(Cl)c3)CC2)[nH]c(=O)[nH]1`, the inhibition is 2% (inactive).

With `O=c1cc(N2CCN(c3ccnc4cc(Cl)ccc34)CC2)[nH]c(=O)n1C1CCCCC1`, the inhibition is 11% (inactive).

`O=c1cc(N2CCN(c3ncccc3Cl)CC2)[nH]c(=O)n1C1CCCCC1`: the inhibition is 13% (inactive).

For `CCn1c(=O)cc(N2CCN(Cc3ccccc3)CC2)[nH]c1=O`, the inhibition was 27%.

On to `O=C(c1ccccc1)N1CCN(c2cc(=O)n(C3CCCCC3)c(=O)[nH]2)CC1`, for which the inhibition is 2% (inactive).

As to `Cc1cc(C)cc(N2CCN(c3cc(=O)n(C4CCCCC4)c(=O)[nH]3)CC2)c1`, the inhibition was -4% (inactive).

As for `CCn1c(=O)cc(N2CCN(C(=O)c3ccco3)CC2)[nH]c1=O`, the inhibition was 30%.

As for `O=C(c1ccco1)N1CCN(c2cc(=O)n(C3CCCCC3)c(=O)[nH]2)CC1`, the inhibition is 6% (inactive).

With `O=c1cc(N2CCN(c3nccc4occc34)CC2)[nH]c(=O)n1C1CCCCC1`, the inhibition was -14% (inactive).

`O=c1cc(N2CCN(c3nc(-c4ccccc4)ns3)CC2)[nH]c(=O)n1C1CCCCC1`: the inhibition is 1% (inactive).

With `O=c1cc(N2CCCCC2)[nH]c(=O)n1C1CCCCC1`, the inhibition is 23% (inactive).

On to `O=c1cc(N2CCC(Cc3ccccc3)CC2)[nH]c(=O)n1C1CCCCC1`, for which the inhibition was 9% (inactive).

As for `O=c1cc(N2CCN(c3ccc(F)cc3)CC2)[nH]c(=O)n1C1CCCCC1`, the inhibition is -2% (inactive).

For the compound `O=c1cc(N2CCN(c3cccc(C(F)(F)F)n3)CC2)[nH]c(=O)n1C1CCCCC1`, the inhibition is 9% (inactive).

In the case of `CCn1c(=O)cc(N2CCN(c3cccc(Cl)c3)CC2)[nH]c1=O`, the inhibition was -10% (inactive).

For `CCN1CCN(c2cc(=O)n(C3CCCCC3)c(=O)[nH]2)CC1`, the inhibition is 5% (inactive).

As to `O=c1cc(N2CCc3ccccc32)[nH]c(=O)n1C1CCCCC1`, the inhibition is 23% (inactive).

As to `C=CCN1CCN(c2cc(=O)n(C3CCCCC3)c(=O)[nH]2)CC1`, the inhibition was -13% (inactive).

Consider `N#CCn1c(N2CCN(c3cccc(C(F)(F)F)c3)CC2)cc(=O)n(C2CCCCC2)c1=O`, for which the inhibition is 4% (inactive).

`O=c1cc(N2CCN(c3ccccn3)CC2)[nH]c(=O)n1C1CCCCC1`: the inhibition was -7% (inactive).

As for `O=c1cc(N2CCN(c3ccccc3Cl)CC2)[nH]c(=O)n1C1CCCCC1`, the inhibition was -19% (inactive).

Turning to `C=CCn1c(N2CCN(c3cccc(C(F)(F)F)c3)CC2)cc(=O)n(C2CCCCC2)c1=O`, the inhibition is -24% (inactive).

Turning to `Cn1c(=O)cc(N2CCN(c3cccc(Cl)c3)CC2)[nH]c1=O`, the inhibition was -2% (inactive).

`CCn1c(=O)cc(N2CCN(c3cccc(C(F)(F)F)c3)CC2)[nH]c1=O`: the inhibition is -81% (inactive).

Take `O=c1cc(N2CCN(c3cccc(Cl)n3)CC2)[nH]c(=O)n1C1CCCCC1`: the inhibition was -3% (inactive).

For `O=c1cc(N2CCN(c3cc(C(F)(F)F)ccn3)CC2)[nH]c(=O)n1C1CCCCC1`, the inhibition was -83% (inactive).

As to `O=c1cc(N2CCN(c3ccccc3)CC2)[nH]c(=O)n1Cc1ccc(F)cc1`, the inhibition was -18% (inactive).

As to `COc1ccc(N2CCN(c3cc(=O)n(C4CCCCC4)c(=O)[nH]3)CC2)cc1`, the inhibition is 5% (inactive).

As to `CC1CCN(c2cc(=O)n(C3CCCCC3)c(=O)[nH]2)CC1`, the inhibition is -5% (inactive).

For the compound `O=c1cc(N2CCN(CCN3CCOCC3)CC2)[nH]c(=O)n1C1CCCCC1`, the inhibition was 9% (inactive).

In the case of `COC(=O)C1CCN(c2cc(=O)n(C3CCCCC3)c(=O)[nH]2)CC1`, the inhibition was 6% (inactive).

Take `O=c1cc(N2CCN(c3cccc(C(F)(F)F)c3)CC2)[nH]c(=O)n1-c1ccccc1`: the inhibition is -3% (inactive).

Turning to `Cc1ccc(C)n1CCN1CCN(c2cc(=O)n(C3CCCCC3)c(=O)[nH]2)CC1`, the inhibition is 7% (inactive).

As for `CCn1c(=O)cc(N2CCN(c3ccc(F)cc3)CC2)[nH]c1=O`, the inhibition is 10% (inactive).

As for `O=c1cc(N2CCN(c3ccccc3)CC2)[nH]c(=O)n1C1CCCCC1`, the inhibition was -3% (inactive).

`O=c1cc(N2CCN(c3ccccc3C(F)(F)F)CC2)[nH]c(=O)n1C1CCCCC1`: the inhibition was 5% (inactive).

`O=c1cc(N2CCN(c3cc(Cl)cc(Cl)c3)CC2)[nH]c(=O)n1C1CCCCC1`: the inhibition was -9% (inactive).

For `CCOC(=O)N1CCN(c2cc(=O)n(C3CCCCC3)c(=O)[nH]2)CC1`, the inhibition was 19% (inactive).

On to `O=c1cc(N2CCCC2)[nH]c(=O)n1C1CCCCC1`, for which the inhibition is 5% (inactive).

On to `C=CCn1c(=O)cc(N2CCN(c3cccc(C(F)(F)F)c3)CC2)[nH]c1=O`, for which the inhibition was -164% (inactive).

For the compound `O=c1cc(N2CCN(C(c3ccccc3)c3ccccc3)CC2)[nH]c(=O)n1C1CCCCC1`, the inhibition was -8% (inactive).

In the case of `Cn1c(=O)cc(N2CCN(c3ccc(F)cc3)CC2)[nH]c1=O`, the inhibition is -2% (inactive).

With `O=c1cc(N2CCN(c3cccc(C(F)(F)F)c3)CC2)[nH]c(=O)n1Cc1ccccc1`, the inhibition was 1% (inactive).

As to `O=c1cc(N2CCN(c3ncccc3C(F)(F)F)CC2)[nH]c(=O)n1C1CCCCC1`, the inhibition was 5% (inactive).

For `O=c1cc(N2CCN(c3ccc(C(F)(F)F)cc3)CC2)[nH]c(=O)n1C1CCCCC1`, the inhibition was 1% (inactive).

Regarding `O=c1cc(N2CCN(Cc3ccc(Cl)cc3)CC2)[nH]c(=O)n1C1CCCCC1`, the inhibition is -4% (inactive).

As to `CC1CCN(c2cc(=O)n(Cc3ccc(F)cc3)c(=O)[nH]2)CC1`, the inhibition is 0% (inactive).

On to `O=c1cc(N2CCN(c3cccc(Cl)c3)CC2)[nH]c(=O)n1C1CCCCC1`, for which the inhibition is 5% (inactive).

In the case of `O=c1cc(N2CCN(c3cccc(Br)c3)CC2)[nH]c(=O)n1C1CCCCC1`, the inhibition is -23% (inactive).

For `O=c1cc(N2CCN(c3cccc(C(F)(F)F)c3)CC2)n(Cc2ccccc2)c(=O)n1C1CCCCC1`, the inhibition was 3% (inactive).

For the compound `O=c1cc(N2CCN(C3CCCCC3)CC2)[nH]c(=O)n1C1CCCCC1`, the inhibition was 9% (inactive).

Take `CC(C)Cn1c(=O)cc(N2CCN(c3cccc(C(F)(F)F)c3)CC2)[nH]c1=O`: the inhibition is -95% (inactive).

On to `CCn1c(=O)cc(N2CCN(c3ccccc3)CC2)[nH]c1=O`, for which the inhibition is 7% (inactive).

Consider `O=c1cc(N2CCN(c3cccc(Cl)c3Cl)CC2)[nH]c(=O)n1C1CCCCC1`, for which the inhibition was 3% (inactive).

Regarding `O=c1cc(N2CCOCC2)[nH]c(=O)n1C1CCCCC1`, the inhibition was 0% (inactive).

With `O=c1cc(N2CCN(c3cccc(C(F)(F)F)c3)CC2)[nH]c(=O)n1C1CCCCC1`, the inhibition was -1% (inactive).

`Cc1ccc(Cl)cc1N1CCN(c2cc(=O)n(C3CCCCC3)c(=O)[nH]2)CC1`: the inhibition was -12% (inactive).

Consider `O=c1cc(N2CCN(Cc3ccc4c(c3)OCO4)CC2)[nH]c(=O)n1C1CCCCC1`, for which the inhibition was 24%.

On to `O=c1cc(N2CCN(c3ccc(F)cc3F)CC2)[nH]c(=O)n1C1CCCCC1`, for which the inhibition was -49% (inactive).

With `O=c1cc(N2CCN(c3cccc(F)c3)CC2)[nH]c(=O)n1C1CCCCC1`, the inhibition was -112% (inactive).
